# Shown is part of a subset that was picked to be rich in hits.
# UPR XBP1 act: adaptive UPR (XBP1) activation | CHO-XBP1 luciferase reporter, IRE1-XBP1 UPR activation, luminescence; percent of tunicamycin response, DMSO as zero | activation, % at 20 µM | 330,000 compounds, 0.33% hits;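 active = versus positive control, 20 µM dose yields 30% or more activation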;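 note: 100% = tunicamycin at 10 µg/mL and 0% = DMSO only wells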
#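 Material: CHO cell line with stable XBP1 luciferase reporter; schedule: 16-18 h cell attachment at 37 °C, then 6 h compound exposure; signal: glow luminescence from Steady-Glo reagent; medium: serum-containing F12 medium, 10% FBS; benchmarks: tunicamycin 10 µg/mL and vehicle-only wells; read-out: percent activation relative to tunicamycin reference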
# CHOP inh: inhibitors of CHOP induction in ER stress response | CHO-K1 CHOP-promoter luciferase, tunicamycin-induced, 15-18 h | inhibition, % at 10 µM | 220,000 compounds, 3.8% hits | AID 2732;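 active = compounds that reduced the stress-induced luciferase reporter signal by more than about 70% of percent inhibition, limit read from the data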;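 note: 0% = tunicamycin plus vehicle and 100% = wells without tunicamycin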
# hiPSC survival: enhancers of human iPSC single-cell survival; survival enhancement, % at 20 µM; 360,000 compounds, 0.044% hits; hiPSC single-cell survival, ATPlite luminescence; 100% = ROCK inhibitor wells, 0% = DMSO; in the data active = survival enhancement above about 18%;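 note: cells exposed to compounds for 16 hours before the ATP read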
# Cardio protect: protects H9c2 cardiomyocytes from peroxide injury; H2O2 injury protection, ATPLite, 2 h; protection from H2O2 cell death, % at 20 µM; 360,000 compounds, 0.63% hits; AID 588492;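 active = compounds giving at least 50% protection of heart cells from peroxide-induced death in the single-dose screen, raw or plate-pattern-corrected value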;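 note: 0% = DMSO wells with peroxide and 100% = DMSO wells without peroxide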
# CHOP UPR activ: apoptotic UPR (CHOP) activation; 330,000 compounds, 0.34% hits; activation, % at 10 µM; AID 449763; CHO-CHOP luciferase reporter, luminescence; percent of tunicamycin response over DMSO baseline;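 active = at 10 µM dose, activation of 40% or more, normalized to positive control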;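 note: 100% = tunicamycin at 10 µg/mL and 0% = DMSO alone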
#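 System: CHO-CHOP luciferase reporter cell line; amount: 500 cells/well; buffer or medium: F12 medium containing 10% fetal bovine serum; incubation: 6 h compound exposure at 37 °C after overnight seeding; measured by: luciferase luminescence after 10 min with Steady-Glo reagent; evaluation: % reporter activation, DMSO baseline versus tunicamycin full activation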
# CHOP inh conf: confirmation of CHOP induction inhibitors | shares compounds with CHOP inh | 2,100 compounds, 45% hits | CHO-CHOP promoter luciferase reporter, tunicamycin-induced, luminescence | AID 504437 | inhibition, % at 10 µM;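 active = mean of three repeat readings of reporter signal inhibition above a set limit, cut at about 70% in these data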;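 note: 0% = tunicamycin plus vehicle and 100% = wells lacking tunicamycin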
# CHOP UPR conf: confirmation of apoptotic unfolded protein response (CHOP) activators | 1,000 compounds, 64% hits | CHO-CHOP cells, CHOP-luciferase reporter luminescence; percent of tunicamycin response, DMSO as zero | AID 463112 | shares compounds with CHOP UPR activ | activation, % at 10 µM; in the data active = activation above about 33%;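 note: 0% = DMSO wells and 100% = tunicamycin 10 µg/mL wells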
# XBP1 UPR conf: adaptive UPR (XBP1) activation, confirmed; activation, % at 20 µM; shares compounds with UPR XBP1 act; CHO-XBP1 IRE1-XBP1 luciferase reporter, luminescence; AID 485299; 1,000 compounds, 63% hits;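 active = reporter signal at least 30% of the positive control's activation in two or more of four replicate wells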;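 note: plate controls were DMSO negative control for no effect and tunicamycin 10 µg/mL positive control for full effect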
# The depositor's hits bear a star; · = no result given.
SMILES,UPR XBP1 act,CHOP inh,hiPSC survival,Cardio protect,CHOP UPR activ,CHOP UPR conf,others
O=c1cc(-c2ccccc2Cl)oc2cccc(O)c12,8,14,0,-5,3,·,
COc1cccc(CNC(=O)COC(=O)c2cc([N+](=O)[O-])ccc2N2CCCC2)c1,3,·,-1,3,-1,·,
Fc1ccc(Nc2nc(NCc3ccco3)c3ccccc3n2)cc1,31*,97*,-1,-20,27,·,CHOP inh conf=73*;XBP1 UPR conf=33*
CC1=NOC(=O)/C1=C/c1ccc(-c2ccc(Cl)cc2)o1,-9,109*,-2,-18,265*,34*,CHOP inh conf=66
COC(=O)c1cc(NC(=O)Cc2cc(OC)c(OC)c(OC)c2)cc(C(=O)OC)c1,3,17,-1,5,-1,·,
O=C(c1c(F)cccc1Cl)N(Cc1ccco1)C1CCS(=O)(=O)C1 (stereo not given),·,·,-2,1,·,·,
CC(C)Cn1nc(C(=O)Nc2nnc(C3CC3)s2)c2ccccc2c1=O,4,·,0,-1,2,·,
O=C(OCc1cc(Cl)cc2c1OCOC2)c1cccnc1Cl,2,·,-1,1,2,·,
COc1ccc(Cn2c(SCc3cc(C)ccc3C)nc3cc(OC)c(OC)cc3c2=N)cc1,100*,104*,-4,-18,20,·,CHOP inh conf=123*;XBP1 UPR conf=67*
COc1ccc(N=c2oc3ccc(OC)cc3cc2-c2nc3ccccc3[nH]2)cc1,84*,102*,-4,-28,135*,147*,CHOP inh conf=107*;XBP1 UPR conf=133*
Cc1c(NC(=O)CSc2nnc(C(C)N(C)C)n2-c2ccccc2)c(=O)n(-c2ccccc2)n1C (stereo not given),·,·,-2,1,·,·,
CCOC(=O)c1nnc(-c2ccccc2)nc1Oc1ccc(Cl)cc1,72*,106*,-1,-29,31,·,CHOP inh conf=-4;XBP1 UPR conf=85*
CC1(C(=O)NS(=O)(=O)C2CC2)CCCN(C(=O)Cc2ccc3ccccc3c2)C1 (stereo not given),·,·,1,8,·,·,
Cc1ccccc1-n1c(SCC(=O)Nc2ccccc2Cl)nc2n[nH]c(C)c2c1=N,5,·,-1,-4,3,·,
O=C(COc1ccccc1)NC(=S)Nc1ccc2c3c(cccc13)CC2,-2,5,2,-23,2,·,
Cc1ccc(S(=O)(=O)Nc2ccccc2C(=O)Nc2nc(-c3ccc(F)cc3)cs2)cc1,4,67,2,-10,16,·,
CC(C)=CCCC1(C)C=Cc2c(c(C)cc3c2[nH]c2cc(O)ccc23)O1 (stereo not given),63*,104*,-1,-15,4,·,CHOP inh conf=119*;XBP1 UPR conf=67*
Cc1ncc(CO)c(/C=N/NC(=O)c2cc(O)c(O)c(O)c2)c1O,·,1,·,·,·,·,
CCc1ccc(-c2nc(CN3CCC(C(=O)NCCN(CC)c4ccccc4)CC3)c(C)o2)cc1,57*,98*,-2,-18,4,·,CHOP inh conf=105*;XBP1 UPR conf=35*
O=C(CCN1C(=O)C2C3C=CC(C4CC34)C2C1=O)Oc1ccc(Br)cc1 (stereo not given),0,-3,-2,12,0,·,
CC(=O)Nc1ccc(NC2=C(Cl)C(=O)c3ccccc3C2=O)cc1,-1,104*,·,·,45*,20,CHOP inh conf=-125
O=C(COc1ccc(Cl)cc1Cl)N(C1CCCCC1)C1CCS(=O)(=O)C1 (stereo not given),-3,·,0,-10,-2,·,
COc1cccc(C(=O)C(C#N)=C(SC)SC)c1,-4,102*,-1,-17,119*,3,CHOP inh conf=118*
CCOC(=O)C1=C(Cc2ccc(Cl)cc2)C(=O)c2ccccc2C1=O,-1,107*,-4,-19,118*,37*,CHOP inh conf=45
Cc1cccc(C=Nc2ccc3c4c(cccc24)CC3)c1O,2,-6,-1,5,3,·,
SMILES,UPR XBP1 act,CHOP inh,hiPSC survival,Cardio protect,CHOP UPR activ,CHOP UPR conf,others
CN1OC(COC(=O)c2ccc(Cl)cc2Cl)CC1c1ccccc1 (stereo not given),1,60,4,-1,11,·,
CC1(C(=O)NC2CCCCCC2)CCN1C(=O)Cc1ccc(-c2ccccc2)cc1 (stereo not given),·,·,-2,-17,·,·,
CCc1ccc(NC(=O)C(CC)Sc2nc3cc4c(cc3c(=O)n2Cc2ccco2)OCO4)cc1 (stereo not given),106*,96*,-2,3,96*,88*,CHOP inh conf=-60;XBP1 UPR conf=127*
O=C(Nc1ccc(C(F)(F)F)cc1)c1cc(-c2cccnc2)nc2ccc(Br)cc12,91*,102*,0,-1,124*,81*,CHOP inh conf=93*;XBP1 UPR conf=90*
O=S(=O)(/N=C(\Sc1ccc(Cl)cc1)c1ccccc1)c1ccccc1,43*,103*,-2,13,21,·,CHOP inh conf=35;XBP1 UPR conf=3
Cc1cc(C)cc(C(O)c2ncc(-c3cccc(F)c3)[nH]2)c1 (stereo not given),·,·,0,-4,·,·,
O=C(Nc1ccc(Cl)c([N+](=O)[O-])c1)c1ccc(NCCCN2CCOCC2)c([N+](=O)[O-])c1,42*,97*,-4,-11,0,·,CHOP inh conf=-5;XBP1 UPR conf=6
O=C(CCl)c1ccc(Cc2ncc(C(F)(F)F)cc2Cl)s1,8,104*,-2,-16,169*,169*,CHOP inh conf=-119
COc1ccc(C(C[N+](=O)[O-])c2c(C)[nH]n(-c3ccccc3)c2=O)cc1 (stereo not given),-7,·,0,5,89*,0,
COc1ccc(-c2nc(-c3ccc(NC(=O)c4ccc(Br)o4)cc3)no2)cc1OC,35*,103*,-5,-32,30,·,CHOP inh conf=110*;XBP1 UPR conf=16
Cc1ccc(NN2C(=O)C=C(c3ccccc3)C2=O)cc1,-10,107*,0,-6,54*,172*,CHOP inh conf=-139
COc1cc(N(C(=O)Cc2cccs2)C(C(=O)NC2CCCCC2)c2ccc(C)cc2)ccc1-n1cnnn1 (stereo not given),35*,105*,-1,-5,-1,·,CHOP inh conf=92*;XBP1 UPR conf=37*
Cc1ccc(Sc2cc(NCCCO)c([N+](=O)[O-])c3nonc23)cc1,-3,15,0,-4,23,·,
COc1cc2c(cc1OC)C(CNC(=O)C=Cc1cc(OC)c(OC)c(OC)c1)C2 (stereo not given),·,·,6,8,·,·,
CCOC(=O)[C@]12CCC=C1N(Cc1ccc(Cl)cc1Cl)C(=O)[C@H](CC(=O)NCc1ccccc1)C2,·,·,0,·,·,·,
CC1(C2CC2)NC(=O)N(CC(=O)Nc2ccc(OC(F)F)cc2)C1=O (stereo not given),·,·,6,2,·,·,
Cc1cc2c(n1-c1ccc(Br)cc1)CC(C)(C)CC2=O,0,15,6,5,0,·,

# Bioassay records (PubChem BioAssay)
